Assay [1] in a line: inhibitors of TNFa-induced NFkB p65 translocation, primary screen, imaging, HUVEC, MLSMR starter and 10KST1 sets (AID 438;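 active means inhibition above 20% together with a positive visual image hit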;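 further: compound added about 3h40 before a 20 min TNFalpha stimulation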;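 on inhibition: signal is the nuclear over cytoplasmic p65 intensity ratio per well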). The following applies: HUVEC TNFa-induced p65 nuclear translocation; cell count: measured here: nuclei count (cytotoxicity indicator), at 2.08 µM; inhibition: at 2 µM, stronger effect = higher value, 0% TNFa-plus-vehicle, 100% no-TNFa wells.
The nature of assay [2]: reduction of polyQ htt aggregates in cells – imaging, exon1htt(103Q)mCFP cells, high-content imaging, primary screen (AID 483;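 active means visual image review flags a hit and inhibition of aggregation exceeds 20%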;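 further: compound exposure lasted 3 days before fixation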;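 on nuclei count: percent of the per-plate median nuclei count of sample wells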). As to conditions: exon1htt(103Q)mCFP cell line, aggregate imaging, at 2 µM; inhibition of aggregation: stronger effect = higher value; nuclei count: measured here: cell count, toxicity.
Assay [3] is described as follows: endothelial E-selectin expression blockers – imaging, HUVEC, immunofluorescence, MLSMR starter and 10KST1 sets, primary screen (AID 487;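 active means visually confirmed hit in the image check and inhibition above 20%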;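 on inhibition: signal is fraction of cell area covered by stained E-selectin grains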;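 on nuclei count: 100% = median nuclei count of all wells on the same plate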). The following applies: HUVEC TNFalpha-induced E-selectin immunofluorescence imaging, at 2 µM; inhibition: stronger effect = higher value; nuclei count: measured here: cell number, toxicity.
For assay [4], the target named is Voltage-gated potassium channel subunit beta-2 (Rattus norvegicus) (UniProt P62483). In words: inhibitors of rat Kvbeta2 reductase activity – biochemical, NADPH fluorescence, primary screen (AID 622;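 active means fluorescence slope higher than the sample average by over 3 SD, cut at about -0.22 in these data, passing the limit was not always enough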;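 further: slope of raw intensity against log time taken from 70 to 1610 s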). The following applies: recombinant KvBeta, 4-cyanobenzaldehyde reduction, at 10 µM, stronger effect = higher value.
Assay [5] has the same target. In words: enhancers of rat Kvbeta2 NADPH turnover – biochemical, NADPH fluorescence, primary screen (AID 623;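 active means NADPH fluorescence slope more negative than the mean of all samples by about 3 SD, 99.7% confidence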;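 further: fluorescence intensity change per second fitted from 20 to 320 s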). The following applies: Recombinant KvBeta, NADPH fluorescence decrease slope, 10 min; at 10 µM; stronger effect = lower value.
Assay [6] addresses Muscarinic acetylcholine receptor M4 (Homo sapiens) (UniProt P08173). In words: M4-linked GIRK flux change, two-sided – cell-based, HEK293 M4/GIRK, thallium flux, BTC-AM, M4 allosteric agonist project, primary screen (AID 625;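 active means fluorescence slope after compound addition differing from the mean of all tested samples at 99.7% confidence, mostly higher but some lower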;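 further: thallium influx through GIRK channels coupled to M4 in HEK293 cells with BTC-AM dye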). As to conditions: at 10 µM, actives lie on both sides. In outline:
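System: HEK293 cells with M4 receptor and GIRK channels | Incubation: Cells overnight at 37 °C, BTC-AM loading 1 h, reads 2 min total | Technique: Kinetic BTC-AM fluorescence sampled at 1 Hz, 10 s pre-addition baseline | Measure: Post-addition slope, 15–24 s, of baseline-normalized fluorescence | Control set: Carbachol positive, DMSO negative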

The nature of assay [7]: blockers of RIG-like receptor reporter activation – cell-based, Sendai virus stimulus, luciferase, 10K MLSCN set, TLR/RLR signaling modifier project, primary screen (AID 602276;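 active means inhibition at or above 50% at 10 µM; inactive means inhibition below 50%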;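 further: firefly luciferase from ISG56 promoter only with Renilla not read in this screen; 0% = Sendai virus plus DMSO and 100% = medium plus DMSO without virus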). As to conditions: HEK293 RL24 IRF3 luciferase reporter, at 10 µM, stronger effect = higher value. On the technique in general: Reporter assays use an easily measured gene product as a stand-in for the process of interest.

A short description of assay [8]: TLR3 IRF3 reporter activation blockers – cell-based, poly I:C stimulus, luciferase, 10K MLSCN set, primary screen (AID 602277). The following applies: HEK293-TLR3 RL24 IRF3 luciferase reporter, at 10 µM, stronger effect = higher value.

From PubChem BioAssay come the findings set out here.

The source made the active and inactive calls.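 How the source made its calls, unless noted: active means inhibition of the reporter signal at or above 50%; inactive means inhibition below 50%.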

Chain of Voltage-gated potassium channel subunit beta-2 (Rattus norvegicus) (P62483 whole entry, looked up): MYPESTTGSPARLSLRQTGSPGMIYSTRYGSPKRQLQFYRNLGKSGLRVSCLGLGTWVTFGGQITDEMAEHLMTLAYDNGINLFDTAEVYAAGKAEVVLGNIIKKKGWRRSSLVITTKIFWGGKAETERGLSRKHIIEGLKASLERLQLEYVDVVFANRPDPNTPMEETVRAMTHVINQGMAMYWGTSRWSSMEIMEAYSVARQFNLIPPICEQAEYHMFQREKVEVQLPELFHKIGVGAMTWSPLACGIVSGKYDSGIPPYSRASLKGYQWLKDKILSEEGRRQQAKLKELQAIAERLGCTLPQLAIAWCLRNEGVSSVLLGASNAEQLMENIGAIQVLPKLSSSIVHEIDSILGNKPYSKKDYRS
Chain of Muscarinic acetylcholine receptor M4 (Homo sapiens) (P08173 whole entry, looked up): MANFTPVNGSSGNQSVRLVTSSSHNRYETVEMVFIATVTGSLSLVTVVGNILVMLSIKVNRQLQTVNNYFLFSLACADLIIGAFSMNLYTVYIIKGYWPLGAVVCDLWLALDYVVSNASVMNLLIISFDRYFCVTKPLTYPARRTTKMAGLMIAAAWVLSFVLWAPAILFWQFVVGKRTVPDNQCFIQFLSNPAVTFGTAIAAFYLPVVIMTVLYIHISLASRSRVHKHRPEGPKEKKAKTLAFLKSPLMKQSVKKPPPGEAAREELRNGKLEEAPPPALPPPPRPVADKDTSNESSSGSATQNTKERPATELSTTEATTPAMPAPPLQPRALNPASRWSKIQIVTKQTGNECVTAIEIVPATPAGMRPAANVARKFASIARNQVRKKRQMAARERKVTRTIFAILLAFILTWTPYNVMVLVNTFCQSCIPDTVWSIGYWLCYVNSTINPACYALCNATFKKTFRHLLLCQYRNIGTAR

As to `O=C(O)C1CC(=O)N(c2ccc(Br)cc2)C1` (configuration not stated), the cell count in assay [1] stood at 375. The inhibition in assay [1] is 0.4% (inactive); in assay [3] it was -49.6% (inactive); in assay [7], 2.88% (inactive); in assay [8], 10% (inactive). In assay [2], the inhibition of aggregation was -10.6% (inactive). Moreover, the values for the nuclei count in assay [2] and in assay [3] were 107% and 117%, respectively. Further, the fluorescence slope is -0.506 (inactive) in assay [4] and 0.00384 (inactive) in assay [6]. The NADPH fluorescence slope in assay [5] is -0.000215 (inactive).

For the compound `COc1cc(NS(=O)(=O)c2ccc(Br)s2)cc(OC)c1`, the cell count in assay [1] came to 596. Also, the inhibition in assay [1] is 10.2% (inactive); in assay [3] it was -77.9% (inactive); in assay [7], 9.26% (inactive); in assay [8] it was 10% (inactive). The inhibition of aggregation in assay [2] is -27.3% (inactive). For the same compound, the nuclei count was 99.5% in assay [2] and 94.3% in assay [3]. Moreover, the fluorescence slope was -0.402 (inactive) in assay [4] and 0.00547 (inactive) in assay [6]. Besides, in assay [5], the NADPH fluorescence slope was 6.7e-05 (inactive).

On to `COc1ccc2c(c1OC)C(=O)OC2Nn1cncn1` (configuration not stated), for which, in assay [1], the cell count amounted to 334. For the same compound, the inhibition is -9.5% (inactive) in assay [1], 1.1% (inactive) in assay [3], 15.9% (inactive) in assay [7] and 22.6% (inactive) in assay [8]. Moreover, the inhibition of aggregation in assay [2] was -11.1% (inactive). Besides, the results for the nuclei count in assay [2] and in assay [3] were 113% and 108%, respectively. In addition, the fluorescence slope in assay [4] is -0.565 (inactive); in assay [6] it was 0.00408 (inactive). Also, the NADPH fluorescence slope in assay [5] was 1.7e-05 (inactive).

As to `CCC(C)(C)n1nnnc1C(c1ccccc1OC)N1CCSCC1` (configuration not stated), the cell count in assay [1] came to 252. Further, the inhibition in assay [1] is -16.3% (inactive); in assay [3], 32.4% (inactive); in assay [7], 6.1% (inactive); in assay [8] it was 23.7% (inactive). In addition, in assay [2], the inhibition of aggregation is 6.6% (inactive). The nuclei count in assay [2] stood at 106%; in assay [3] it was 53.7%. Besides, the values for the fluorescence slope in assay [4] and in assay [6] were -0.555 (inactive) and 0.00476 (inactive), respectively. In assay [5], the NADPH fluorescence slope was -4.3e-05 (inactive).

Take `COC(=O)c1sccc1NC(=O)c1ccncc1`: the cell count in assay [1] was 467. For the same compound, the inhibition was 5.7% (inactive) in assay [1], -36.5% (inactive) in assay [3], 12% (inactive) in assay [7] and -9.7% (inactive) in assay [8]. For the same compound, in assay [2], the inhibition of aggregation is 7.5% (inactive). Besides, the figures for the nuclei count in assay [2] and in assay [3] were 103% and 122%, respectively. Also, the figures for the fluorescence slope in assay [4] and in assay [6] were -0.49 (inactive) and 0.00518 (inactive), respectively. In addition, the NADPH fluorescence slope in assay [5] is -3.8e-05 (inactive).

For the compound `COc1cccc(-c2cc(C(F)(F)F)n3nc(N)nc3n2)c1`, the cell count in assay [1] was 814. For the same compound, the inhibition in assay [1] is -0.8% (inactive); in assay [3], 31.9% (inactive); in assay [7] it was 6.21% (inactive); in assay [8], -0.814% (inactive). In addition, the inhibition of aggregation in assay [2] is 18.9% (inactive). For the same compound, the results for the nuclei count in assay [2] and in assay [3] were 90.5% and 98.9%, respectively. Also, the fluorescence slope in assay [4] was -0.449 (inactive); in assay [6] it was 0.00414 (inactive). The NADPH fluorescence slope in assay [5] was -5e-05 (inactive).

On to `CCN(CC)CC(=O)Nc1ccc(-c2nc3cc(NC(=O)CN(CC)CC)ccc3o2)cc1`, for which the cell count in assay [1] is 621. Also, the inhibition is 4.9% (inactive) in assay [1], 41.6% (inactive) in assay [3], -12.5% (inactive) in assay [7] and 92.9% (active) in assay [8]. Besides, the inhibition of aggregation in assay [2] was -13.9% (inactive). For the same compound, the nuclei count is 102% in assay [2] and 100% in assay [3]. The results for the fluorescence slope in assay [4] and in assay [6] were -0.0978 (inactive) and 0.00522 (inactive), respectively. In addition, the NADPH fluorescence slope in assay [5] is -3.8e-06 (inactive).

Broadly, the inhibition is the drop in the measured response relative to a control, in per cent.
